RGS4 pot: potentiators or activators of RGS4; HEK293 M3R/inducible RGS4, carbachol calcium flux Fluo4; stronger effect = lower value; B-score at 10 µM; actives 0.92% (n = 310,000);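 active = B-score of the integrated calcium signal more than 4 SD below the library mean, with starting fluorescence not abnormally high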;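 also: negative B-score means reduced calcium response which marks RGS4 activation or potentiation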
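test system = M3R-expressing HEK293 line, RGS4 induced by doxycycline | probe or stimulus = carbachol at ECmax as muscarinic agonist stimulus | timing = dye loading 30 min 37 °C, buffer rest 30 min RT | signal = calcium dye Fluo4 fluorescence | evaluation = B score from integrated fluorescence ratio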
MrgX1 PAM: allosterically activates human MrgX1 receptor signaling; MrgX1-HEK293, Fluo-4 calcium flux, FDSS; stronger effect = higher value; B-score at 10 µM; actives 0.63% (n = 310,000); AID 588675;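 active = plate-corrected calcium response at least 3 library SD above typical, normal starting fluorescence, not activating the receptor alone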;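 also: compound read alongside a low EC10 to EC30 dose of BAM8-22 agonist; peak minus trough fluorescence over baseline measured at the second addition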
Target sequence (Q96LB2 whole entry, looked up): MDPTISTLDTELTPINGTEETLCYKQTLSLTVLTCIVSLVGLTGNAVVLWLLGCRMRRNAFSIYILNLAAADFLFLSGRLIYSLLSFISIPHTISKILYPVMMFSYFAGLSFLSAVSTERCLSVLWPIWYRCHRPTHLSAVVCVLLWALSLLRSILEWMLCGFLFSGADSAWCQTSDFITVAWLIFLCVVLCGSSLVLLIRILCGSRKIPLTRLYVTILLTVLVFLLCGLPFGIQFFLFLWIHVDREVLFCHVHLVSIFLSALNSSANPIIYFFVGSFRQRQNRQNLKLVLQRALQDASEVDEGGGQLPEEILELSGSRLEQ
MrgX1 antagonist: antagonists of human MrgX1 receptor | Q96LB2 | MRGX1-HEK293 calcium flux, Fluo-4, BAM8-22 antagonism; stronger effect = lower value | B-score at 10 µM | actives 1.3% (n = 310,000);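 active = calcium-response B-score plate-corrected more than 3 library SD below zero, starting fluorescence within 5 deviations, no agonist response on first addition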;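 also: peak minus trough fluorescence over baseline after final BAM8-22 challenge near maximal dose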
MrgX1 agonist: agonists of human MrgX1 receptor. AID 588627. B-score at 10 µM. actives 0.44% (n = 310,000). MrgX1-HEK293 cells, Fluo-4 calcium fluorescence, agonist mode; stronger effect = higher value. Q96LB2;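 active = calcium response B-score plate-corrected fluorescence ratio at least 3 library SD, with starting fluorescence B-score inside 5 SD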
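Material: HEK293 cells stably expressing human MrgX1 receptor | Quantity: 15,000 cells per well | Times: Cells plated overnight, dye loaded 0.5 h 37 °C, 0.5 h room temperature | Measured by: Kinetic Fluo-4 NW fluorescence of intracellular calcium | Control set: Positive and negative controls per plate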
RGS4 block: inhibitors of human RGS4. HEK293 M3R/RGS4 inducible, Fluo-4 calcium flux; stronger effect = higher value; triggered by carbachol at its EC20. B-score at 10 µM. actives 0.45% (n = 310,000). AID 463165;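 active = B-score, a plate-corrected calcium signal, over three deviations above library mean, with baseline fluorescence within five deviations of library mean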;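 also: RGS4 expression induced by doxycycline in cells with stable M3 receptor; B-score is computed from the integrated fluorescence ratio over baseline after carbachol; higher B-score means a larger calcium signal and so more RGS4 inhibition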
Target sequence (P49798 whole entry, looked up): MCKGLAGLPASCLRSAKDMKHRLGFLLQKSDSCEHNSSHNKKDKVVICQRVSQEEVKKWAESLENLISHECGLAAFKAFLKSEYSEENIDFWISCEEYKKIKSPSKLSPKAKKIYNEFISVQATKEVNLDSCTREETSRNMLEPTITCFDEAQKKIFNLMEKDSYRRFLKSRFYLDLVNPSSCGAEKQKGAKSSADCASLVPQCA
MrgX1 PAM conf: reconfirmed allosteric activator of human MrgX1 receptor; shares compounds with MrgX1 PAM; MrgX1-HEK293, Fluo-4 calcium fluorescence, FDSS; activation (ratio percentage), % at 10 µM; actives 13% (n = 1,200); AID 602413;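 active = ratio at least 3 SD above the weak peptide control, stable starting fluorescence, no direct agonism earlier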;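 also: compound followed by low BAM8-22 agonist challenge near EC20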
HEK293 Ca flux: activity in parental HEK293 cells lacking MrgX1 | shares compounds with MrgX1 antagonist | Fluo-4 calcium fluorescence, FDSS | fluorescence ratio F(max-min)/F0 at 10 µM | actives 2% (n = 4,000);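 active = duplicate-averaged calcium fluorescence ratio at least three times the standard deviation of buffer wells, a nonspecific response in parental cells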
HEK293 Ca counter: activity in parental HEK293 cells without MrgX1; shares compounds with MrgX1 antagonist; parental HEK293 calcium flux, Fluo-4 fluorescence ratio; stronger effect = higher value; actives 0.4% (n = 4,000); fluorescence ratio F(max-min)/F0 at 10 µM;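 active = calcium fluorescence ratio, averaged over duplicates, at least 3 SD of the buffer-well ratio, meaning a nonspecific response in receptor-free cells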;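 also: untransfected parental HEK293 lacking MrgX1 used as counterscreen for MrgX1 allosteric activators; fluorescence change taken during the second addition on a kinetic imager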
HEK293 Ca cntr2: MrgX1 activator counter-screen hit in parental HEK293 cells. shares compounds with MrgX1 antagonist. Fluo-4 calcium fluorescence (FDSS); stronger effect = higher value. fluorescence ratio F(max-min)/F0 at 10 µM. actives 8.7% (n = 4,000);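 active = calcium fluorescence ratio at least three times the spread of buffer wells, meaning a non-specific response in parental cells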
Each line names hits and unclear results; the compound was inactive in the other large screens (follow-up assays come after a bar, where shown). This is a sample that favours compounds with a hit; in the whole collection about 3.5% have one here.

Cc1ccc2nc(-c3cccc(Br)c3)cc(C(=O)NC3=NCCS3)c2c1	MrgX1 PAM 31 | MrgX1 PAM conf inactive | HEK293 Ca flux inactive | HEK293 Ca counter inactive | HEK293 Ca cntr2 inactive
Cc1ccc(O)c(C2=NNC(c3ccc(Cl)cc3)C2)c1 (configuration not stated)	none
Cc1ccc(-n2nc3c(=O)n(CCCC(=O)NCCN4CCN(C)CC4)nc(C)c3c2C)cc1	none
CC12CCC(C(=O)Nc3ccc(SC(F)F)cc3)(CC1=O)C2(C)C (configuration not stated)	MrgX1 PAM 6.7 | MrgX1 PAM conf inactive | HEK293 Ca flux inactive | HEK293 Ca counter inactive | HEK293 Ca cntr2 inactive
CCCSc1nnc(N2C(=O)CC(c3ccsc3)C3=C2CCCC3=O)s1 (configuration not stated)	MrgX1 PAM 8.8 | MrgX1 PAM conf inactive | HEK293 Ca flux inactive | HEK293 Ca counter inactive | HEK293 Ca cntr2 inactive
COc1cc(OC)cc(-c2nnc(SCC(=O)N(C(C)C)C(C)C)o2)c1	none
Cn1c(N2CCN(C(c3ccccc3)c3ccccc3)CC2)nc2ccccc21	RGS4 pot -7.1, MrgX1 PAM 7.5 | MrgX1 PAM conf inactive | HEK293 Ca flux inactive | HEK293 Ca counter inactive | HEK293 Ca cntr2 inactive
C=CCNC(=S)Nc1ccc(OC)c(S(=O)(=O)N2CCOCC2)c1	MrgX1 PAM 8.7 | MrgX1 PAM conf inactive | HEK293 Ca flux inactive | HEK293 Ca counter inactive | HEK293 Ca cntr2 inactive
Cc1sc(NC(=O)c2ccccc2F)c(CN2CCCCC2)c1C	MrgX1 PAM 9.4 | MrgX1 PAM conf inactive | HEK293 Ca flux inactive | HEK293 Ca counter inactive | HEK293 Ca cntr2 inactive
CC(=O)Nc1ccc(NC(=O)C(C)Sc2n[nH]c(=O)n2Cc2ccccc2)cc1 (configuration not stated)	none
Cc1ccc2[nH]cc(C(=O)CCl)c2c1	MrgX1 PAM 7.4 | MrgX1 PAM conf inactive | HEK293 Ca flux inactive | HEK293 Ca counter inactive | HEK293 Ca cntr2 inactive
COc1ccc(NC(=O)CCn2cccc2)c(OC)c1	none
O=C(COC(=O)c1cccc(O)c1)Nc1ccc(OC(F)F)cc1	MrgX1 PAM 10 | MrgX1 PAM conf inactive | HEK293 Ca flux inactive | HEK293 Ca counter inactive | HEK293 Ca cntr2 inactive
O=C(CSc1nnc(CNC(=O)c2c(F)cccc2F)o1)NCCc1ccccc1	none
COC(=O)c1cc(C(=O)OC)cc(N2C(=O)CC(Sc3nc(C)cc(C)n3)C2=O)c1 (configuration not stated)	none
CCN1C(=O)C(CC(=O)Nc2ccc(F)cc2)N(Cc2ccco2)C1=S (configuration not stated)	MrgX1 PAM 9.2 | MrgX1 PAM conf inactive | HEK293 Ca flux inactive | HEK293 Ca counter inactive | HEK293 Ca cntr2 inactive
COc1ccccc1N1CCN(C(=O)c2cc3cc(C)ccc3[nH]2)CC1	MrgX1 PAM 11 | MrgX1 PAM conf inactive | HEK293 Ca flux inactive | HEK293 Ca counter inactive | HEK293 Ca cntr2 inactive
CN(C)c1ccc(N=Cc2ccco2)cc1	none (no result: RGS4 pot, RGS4 block)
Cc1ccc(CC(=O)Nc2ccc(S(=O)(=O)Nc3ncccn3)cc2)cc1	none
CCOc1ccc(C2CC(c3cccc(Cl)c3)n3nc(N)nc3N2)cc1 (configuration not stated)	none
NS(=O)(=O)c1cc(C(=O)NCCc2ccccn2)ccc1Cl	MrgX1 PAM 21 | MrgX1 PAM conf inactive | HEK293 Ca flux inactive | HEK293 Ca counter inactive | HEK293 Ca cntr2 inactive
COc1ccc(CCC(=O)NCCOc2ccccc2Cl)cc1	none
COc1ccc(C(=O)C2CCCN(Cc3nc4ccccc4nc3C)C2)cc1OC (configuration not stated)	none
CN(C)C(=O)COc1ncnc2scc(-c3ccc(F)cc3)c12	MrgX1 PAM 8.2 | MrgX1 PAM conf 35% | HEK293 Ca flux inactive | HEK293 Ca counter inactive | HEK293 Ca cntr2 inactive
COc1ccc(Cl)cc1S(=O)(=O)N1CCN(c2ccc(F)cc2)CC1	MrgX1 PAM 17 | MrgX1 PAM conf inactive | HEK293 Ca flux inactive | HEK293 Ca counter inactive | HEK293 Ca cntr2 inactive

Screening data deposited in PubChem by Johns Hopkins Ion Channel Center.
